Source: ChEMBL document CHEMBL2439985, “Multifunctional cyclic D,L-α-peptide architectures stimulate non-insulin dependent glucose uptake in skeletal muscle cells and protect them against oxidative stress” (J Med Chem, 2013)
Activity calls are given as the source filed them. The calls are words filed in the database; no cut-off is given here.

Columns and labels:
[1] = Antioxidant activity assessed as inhibition of H2O2-induced ROS production by DCFH assay; assay type: functional
Procedure, shortened: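 DCFH oxidation assay: H2O2 (0.5 mM) was incubated with DCFH with or without the test agent, and the DCF formed was read fluorometrically. Free His and Trolox served as controls.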

[2] = Antioxidant activity assessed as inhibition of H2O2-induced hydroxyl radical formation by EPR spectroscopic analysis in presence of Fe2+; assay type: functional
Procedure, shortened: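 Hydroxyl radicals came from a Fenton reaction: H2O2 (10 mM), FeSO4·7H2O (10 mM) and DMPO spin trap (40 mM), with peptide at 1−1000 μM. Samples were diluted in 15 mM phosphate buffer, pH 7.4, and read immediately by EPR. The spin-adduct signal was integrated.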

[3] = target: T1, Solute carrier family 2, facilitated glucose transporter member 1 (Homo sapiens) (UniProt P11166); experiment: Induction of human myc epitope-tagged GLUT1 translocation to plasma membrane overexpressed in rat L6 cells at 2 mM after 30 mins by immunocolorimetric analysis in presence of 23.5 mM D-glucose; assay type: cell-based
T1 sequence (whole entry): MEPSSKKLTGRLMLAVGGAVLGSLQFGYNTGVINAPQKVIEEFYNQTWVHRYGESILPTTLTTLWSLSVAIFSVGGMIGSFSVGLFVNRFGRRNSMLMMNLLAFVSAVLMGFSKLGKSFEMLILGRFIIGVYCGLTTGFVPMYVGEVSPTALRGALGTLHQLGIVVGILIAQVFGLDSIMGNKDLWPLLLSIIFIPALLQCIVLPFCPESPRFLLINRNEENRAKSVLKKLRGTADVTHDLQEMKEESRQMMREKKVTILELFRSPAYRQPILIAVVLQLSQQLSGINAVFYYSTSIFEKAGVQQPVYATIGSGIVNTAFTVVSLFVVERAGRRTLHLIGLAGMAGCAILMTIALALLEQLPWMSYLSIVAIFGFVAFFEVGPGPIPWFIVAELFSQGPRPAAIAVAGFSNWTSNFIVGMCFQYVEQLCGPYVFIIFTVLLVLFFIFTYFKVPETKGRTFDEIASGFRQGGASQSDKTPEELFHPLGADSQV
Procedure, shortened: (§1)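 L6 myotubes overexpressing GLUT1myc or GLUT4myc were held 9 h in serum-free αMEM with 0.5% BSA and 23.5 mM glucose. They received peptide (25 μM) or 0.1% DMSO over the last 8 h, and insulin (100 nM) or ALA (2 mM) over the last 30 min. Live cells were labelled with anti-c-Myc (1:200) and fixed in 3% formaldehyde. HRP anti-rabbit IgG (1:2000) and OPD were added, and absorbance was read at 492 nm.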

[4] = test system: L6; experiment: Effect on human myc epitope-tagged total GLUT4 level overexpressed in rat L6 cells at 2 mM after 30 mins by Western blotting analysis; assay type: functional, cell-based
Procedure, shortened: (§2)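 Whole-cell lysates of GLUT1myc- or GLUT4myc-overexpressing L6 myotubes were made after the same treatments as in the surface assay. Western blots were run for total transporter content.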

[5] = test system: L6; experiment: Antioxidant activity in rat L6 cells assessed as trolox equivalents of ABTS free radical scavenging activity at 2 mM after 2 hrs by ELISA reader analysis in presence of 23.5 mM D-glucose; assay type: functional, cell-based
Procedure, shortened: (§3)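 L6 myotubes in αMEM with 2% FCS and 5.5 or 23.5 mM glucose were treated with peptide (25 μM, 12 h) or ALA (2 mM, 2 h), vehicle 0.1% DMSO. Cells were lysed (Tris pH 7.5, NaCl, NP-40) through three freeze-thaw cycles and centrifuged. Lysates were assayed for metmyoglobin/H2O2-driven ABTS•+ formation. Results are Trolox equivalents per mg protein from a Trolox standard curve, with protein by Bradford.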

[6] = test system: L6; experiment: Antihyperglycemic activity in rat L6 cells assessed as increase in [3H]dGlc uptake at 2 mM after 30 mins by liquid scintillation counting analysis; assay type: functional, cell-based
Procedure, shortened: (§4)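 Differentiated L6 myotubes were preincubated 24 h in αMEM with 2% FCS and 5.5 or 23.5 mM D-glucose, then switched to FCS-free medium with 0.5% BSA 4 h before the assay. Peptide was given for 12 h or ALA for 30 min, vehicle 0.1% DMSO. After PBS rinses, cells took up 0.1 mM dGlc plus [3H]dGlc (1.3 μCi mL−1) for 5 min at room temperature. Cells were lysed in 0.1% SDS and counted by scintillation. Uptake is expressed as % of the DMSO basal rate.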

[7] = test system: L6; experiment: Effect on human myc epitope-tagged total GLUT1 level overexpressed in rat L6 cells at 2 mM after 30 mins by Western blotting analysis; assay type: functional, cell-based; procedure, shortened: as §2
[8] = test system: L6; experiment: Effect on total GLUT1 level in rat L6 cells at 2 mM after 30 mins by Western blotting analysis; assay type: functional, cell-based
[9] = test system: L6; experiment: Effect on total GLUT4 level in rat L6 cells at 2 mM after 30 mins by Western blotting analysis; assay type: functional, cell-based
[10] = test system: L6; experiment: Cytoprotective activity in rat L6 cells assessed as increase in glucose oxidase-reduced cell survival at 2 mM incubated for 30 mins prior to glucose oxidase challenge measured after 5 hrs by MTT assay in presence of 23.5 mM D-glucose; assay type: functional, cell-based
Procedure, shortened: (§5)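 L6 myotubes were kept 7 days in 23.5 mM glucose. They were pretreated with peptide (25 μM, 12 h) or ALA (2 mM, 30 min), vehicle 0.1% DMSO, at 37 °C. Glucose oxidase (50 mU mL−1) was then added for 5 h to generate H2O2. Viability was read by MTT.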

[11] = test system: L6; experiment: Antihyperglycemic activity in rat L6 cells assessed as increase in [3H]dGlc uptake at 25 uM after 30 mins by liquid scintillation counting analysis; assay type: functional, cell-based
[12] = test system: L6; experiment: Antiapoptotic activity in rat L6 cells assessed as suppression of 23.5 mM D-glucose-induced JNK-54 phosphorylation at 2 mM after 30 mins by Western blot analysis; assay type: functional, cell-based
[13] = test system: L6; experiment: Antiapoptotic activity in rat L6 cells assessed as suppression of 23.5 mM D-glucose-induced JNK-46 phosphorylation at 2 mM after 30 mins by Western blot analysis; assay type: functional, cell-based
[14] = test system: L6; experiment: Effect on total GLUT1 level in rat L6 cells at 25 uM after 8 hrs by Western blotting analysis; assay type: functional, cell-based
[15] = test system: L6; experiment: Antihyperglycemic activity in rat L6 cells assessed as increase in [3H]dGlc uptake after 12 hrs by liquid scintillation counting analysis; assay type: functional, cell-based; procedure, shortened: as §4
[16] = Antioxidant activity assessed as inhibition of H2O2-induced hydroxyl radical formation by EPR spectroscopic analysis in absence of Fe2+; assay type: functional
[17] = test system: L6; experiment: Effect on human myc epitope-tagged total GLUT4 level overexpressed in rat L6 cells at 25 uM after 8 hrs by Western blotting analysis; assay type: functional, cell-based; procedure, shortened: as §2
[18] = test system: L6; experiment: Potency index, ratio of compound activity to ALA activity for increase in [3H]dGlc uptake in rat L6 cells; assay type: functional
Procedure, shortened: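 L6 myotubes (differentiated in αMEM, 2% FCS) preincubated 24 h in 23.5 mM D-glucose, then 4 h serum-free with 0.5% BSA. Peptide at increasing concentrations for 12 h, or ALA 2 mM for 30 min; vehicle 0.1% DMSO. Uptake: 0.1 mM dGlc plus [3H]dGlc 1.3 μCi/mL in PBS pH 7.4, 5 min RT; SDS lysis, scintillation counting, % of vehicle basal. Ratio compares concentrations giving similar uptake.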

[19] = test system: L6; experiment: Effect on total GLUT4 level in rat L6 cells at 25 uM after 8 hrs by Western blotting analysis; assay type: functional, cell-based
[20] = target: T2, Solute carrier family 2, facilitated glucose transporter member 4 (Homo sapiens) (UniProt P14672); experiment: Induction of human myc epitope-tagged GLUT4 translocation to plasma membrane overexpressed in rat L6 cells at 25 uM after 8 hrs by immunocolorimetric analysis in presence of 23.5 mM D-glucose relative to insulin; assay type: cell-based; procedure, shortened: as §1
T2 sequence (whole entry): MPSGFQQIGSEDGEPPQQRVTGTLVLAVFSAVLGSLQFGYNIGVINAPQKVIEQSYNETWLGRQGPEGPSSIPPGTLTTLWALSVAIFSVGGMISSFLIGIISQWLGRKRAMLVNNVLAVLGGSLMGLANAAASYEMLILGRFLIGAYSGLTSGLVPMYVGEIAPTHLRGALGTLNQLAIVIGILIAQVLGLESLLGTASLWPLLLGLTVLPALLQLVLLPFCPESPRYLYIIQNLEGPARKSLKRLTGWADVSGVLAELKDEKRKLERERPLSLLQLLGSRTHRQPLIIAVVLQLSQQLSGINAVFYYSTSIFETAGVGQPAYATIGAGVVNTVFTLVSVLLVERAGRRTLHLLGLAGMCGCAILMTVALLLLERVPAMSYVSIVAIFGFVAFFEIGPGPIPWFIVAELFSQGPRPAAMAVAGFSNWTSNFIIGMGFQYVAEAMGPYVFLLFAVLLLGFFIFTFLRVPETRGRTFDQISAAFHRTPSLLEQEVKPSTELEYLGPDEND

[21] = Potency index, ratio of Histidine EC50 to compound EC50 for inhibition of H2O2-induced ROS production; assay type: functional
[22] = test system: L6; experiment: Antioxidant activity in rat L6 cells assessed as trolox equivalents of ABTS free radical scavenging activity at 25 uM after 12 hrs by ELISA reader analysis in presence of 23.5 mM D-glucose; assay type: functional, cell-based; procedure, shortened: as §3
[23] = test system: L6; experiment: Antihyperglycemic activity in rat L6 cells assessed as increase in [3H]dGlc uptake at 25 uM after 6 to 12 hrs by liquid scintillation counting analysis; assay type: functional, cell-based
[24] = test system: L6; experiment: Cytoprotective activity in rat L6 cells assessed as increase in glucose oxidase-reduced cell survival at 25 uM incubated for 12 hrs prior to glucose oxidase challenge measured after 5 hrs by MTT assay in presence of 23.5 mM D-glucose; assay type: functional, cell-based; procedure, shortened: as §5
[25] = target: T1, Solute carrier family 2, facilitated glucose transporter member 1 (Homo sapiens); experiment: Induction of human myc epitope-tagged GLUT1 translocation to plasma membrane overexpressed in rat L6 cells at 25 uM after 8 hrs by immunocolorimetric analysis in presence of 23.5 mM D-glucose; assay type: cell-based; procedure, shortened: as §1
[26] = test system: L6; experiment: Antihyperglycemic activity in rat L6 cells assessed as increase in [3H]dGlc uptake at 5 uM after 12 hrs by liquid scintillation counting analysis; assay type: functional, cell-based; procedure, shortened: as §4
[27] = test system: L6; experiment: Effect on human myc epitope-tagged total GLUT1 level overexpressed in rat L6 cells at 25 uM after 8 hrs by Western blotting analysis; assay type: functional, cell-based; procedure, shortened: as §2
[28] = test system: L6; experiment: Antiapoptotic activity in rat L6 cells assessed as suppression of 23.5 mM D-glucose-induced JNK-46 phosphorylation at 25 uM after 8 hrs by Western blot analysis; assay type: functional, cell-based
Procedure, shortened: (§6)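 L6 myotubes held 7 days in 23.5 mM glucose medium, then exposed to peptide for 8 h or ALA for 3 h. Whole-cell lysates were made in ice-cold lysis buffer, and 5−60 μg protein was run on 10−12% SDS-PAGE. Blots were probed for total and phosphorylated JNK (p-54, p-46) and α-tubulin. Band densities were normalized to total JNK. Two-tailed Student's t test.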

[29] = test system: L6; experiment: Antiapoptotic activity in rat L6 cells assessed as suppression of 23.5 mM D-glucose-induced JNK-54 phosphorylation at 25 uM after 8 hrs by Western blot analysis; assay type: functional, cell-based; procedure, shortened: as §6
[30] = Drug degradation in H2O2 solution at 2.7 mM after 1 month by HPLC/MS/NMR analysis in presence of Fe2+; assay type: physicochemical; conditions: H2O2 solution with Fe2+; read-out: Drug degradation
[31] = Induction of self-assembly of the compound in phosphate buffer at 100 uM after 2 days by uranyl acetate staining-based TEM analysis; assay type: physicochemical; conditions: 48 h
Procedure, shortened: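 Peptide (100 μM) was aged 2 days in phosphate buffer and negatively stained 30 s with 2% uranyl acetate. Nanotube formation was examined by TEM at 120 kV.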

## N[C@@H](Cc1c[nH]cn1)C(=O)O [HISTIDINE]
[1]
  EC50: 6000 nM
[2]
  EC50: 100000 nM

## O=C(O)CCCCC1CCSS1 (configuration not stated)
[3]
  Activity: Active
[4]
  Activity: inactive
[5]
  Activity: Active
[6]
  Activity: Active
[7]
  Activity: inactive
[8]
  Activity: inactive
[9]
  Activity: inactive
[10]
  Activity: Active
[11]
  Activity: inactive
[12]
  Activity: Active
[13]
  Activity: Active

## NCCCC[C@H]1NC(=O)[C@H](Cc2c[nH]cn2)NC(=O)[C@@H](Cc2c[nH]c3ccccc23)NC(=O)[C@H](Cc2c[nH]c3ccccc23)NC(=O)[C@@H](Cc2c[nH]cn2)NC(=O)[C@H](Cc2c[nH]cn2)NC(=O)[C@@H](Cc2c[nH]cn2)NC(=O)[C@H](Cc2c[nH]cn2)NC1=O
[14]
  Activity: inactive
[15]
  Activity: Dose-dependent effect
[16]
  inhibition: Active
[17]
  Activity: inactive
[18]
  Ratio: 80
[19]
  Activity: inactive
[20]
  Activity: 60%
[21]
  Ratio EC50: 15
[22]
  Activity: Active
[23]
  Activity: Active
[2]
  inhibition: Dose-dependent effect
[24]
  Activity: Active
[25]
  Activity: Active
[26]
  Activity: Active
[27]
  Activity: inactive
[28]
  Activity: Active
[29]
  Activity: Active

## NCCCC[C@H]1NC(=O)[C@H](Cc2c[nH]cn2)NC(=O)[C@@H](Cc2c[nH]cn2)NC(=O)[C@H](Cc2c[nH]cn2)NC(=O)[C@@H](Cc2c[nH]cn2)NC(=O)[C@H](Cc2c[nH]c3ccccc23)NC(=O)[C@@H](Cc2c[nH]c3ccccc23)NC(=O)[C@H](Cc2c[nH]cn2)NC1=O
[1]
  EC50: 400 nM
[30]
  degraded at 730.5 h: < 5%
[31]
  Activity: Active
[2]
  EC50: 3000 nM

## NCCCC[C@H]1NC(=O)[C@H](Cc2c[nH]cn2)NC(=O)[C@@H](Cc2c[nH]c3ccccc23)NC(=O)[C@H](Cc2c[nH]c3ccccc23)NC(=O)[C@@H](Cc2c[nH]cn2)NC(=O)[C@H](Cc2c[nH]cn2)NC(=O)[C@@H](Cc2c[nH]cn2)NC(=O)[C@H](CO)NC1=O
[1]
  EC50: 200 nM
[21]
  Ratio EC50: 30

## Cc1c(C)c2c(c(C)c1O)CCC(C)(C(=O)O)O2 (configuration not stated) [TROLOX]
[1]
  EC50: 350 nM
